According to PubChem BioAssay:
The source made the active and inactive calls.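 The calls were made as follows, unless noted: active = viability at or below 10% of carrier control in both of two separate runs; inconclusive = viability at or below 10% in only one of the two runs; inactive = the rest.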 Square brackets hold non-standard residues; d marks the D form. Peptide text beside a SMILES is read from it. * marks the point of attachment. ξ: configuration not given here. Cbz = O=C(OCc1ccccc1)*; ξK = NCCCCC(N)C(=O)O

What was measured:
[1] = Her2 expression decrease, cell viability multiplex – SKBR3 breast tumor cells, AlphaScreen, ATP viability, primary screen (AID 461;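 active = Her2 level under about 52% in both replicate screens, with viability over 70% of control, limit read from the data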;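 as to Her2 level: lower value means less Her2 protein in the cells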;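 as to viability: percent of carrier control wells set as 100% viability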); conditions: SKBR3 Her2 protein level, 18-24 h, measured here: SKBR3 viability, ATP luminescence, at 10 µM
[2] = target: Receptor tyrosine-protein kinase erbB-2 (Homo sapiens) (UniProt P04626); assay: as above; conditions: 18-24 h, at 10 µM, stronger effect = lower value
Receptor tyrosine-protein kinase erbB-2 (Homo sapiens), sequence (P04626 whole entry, looked up): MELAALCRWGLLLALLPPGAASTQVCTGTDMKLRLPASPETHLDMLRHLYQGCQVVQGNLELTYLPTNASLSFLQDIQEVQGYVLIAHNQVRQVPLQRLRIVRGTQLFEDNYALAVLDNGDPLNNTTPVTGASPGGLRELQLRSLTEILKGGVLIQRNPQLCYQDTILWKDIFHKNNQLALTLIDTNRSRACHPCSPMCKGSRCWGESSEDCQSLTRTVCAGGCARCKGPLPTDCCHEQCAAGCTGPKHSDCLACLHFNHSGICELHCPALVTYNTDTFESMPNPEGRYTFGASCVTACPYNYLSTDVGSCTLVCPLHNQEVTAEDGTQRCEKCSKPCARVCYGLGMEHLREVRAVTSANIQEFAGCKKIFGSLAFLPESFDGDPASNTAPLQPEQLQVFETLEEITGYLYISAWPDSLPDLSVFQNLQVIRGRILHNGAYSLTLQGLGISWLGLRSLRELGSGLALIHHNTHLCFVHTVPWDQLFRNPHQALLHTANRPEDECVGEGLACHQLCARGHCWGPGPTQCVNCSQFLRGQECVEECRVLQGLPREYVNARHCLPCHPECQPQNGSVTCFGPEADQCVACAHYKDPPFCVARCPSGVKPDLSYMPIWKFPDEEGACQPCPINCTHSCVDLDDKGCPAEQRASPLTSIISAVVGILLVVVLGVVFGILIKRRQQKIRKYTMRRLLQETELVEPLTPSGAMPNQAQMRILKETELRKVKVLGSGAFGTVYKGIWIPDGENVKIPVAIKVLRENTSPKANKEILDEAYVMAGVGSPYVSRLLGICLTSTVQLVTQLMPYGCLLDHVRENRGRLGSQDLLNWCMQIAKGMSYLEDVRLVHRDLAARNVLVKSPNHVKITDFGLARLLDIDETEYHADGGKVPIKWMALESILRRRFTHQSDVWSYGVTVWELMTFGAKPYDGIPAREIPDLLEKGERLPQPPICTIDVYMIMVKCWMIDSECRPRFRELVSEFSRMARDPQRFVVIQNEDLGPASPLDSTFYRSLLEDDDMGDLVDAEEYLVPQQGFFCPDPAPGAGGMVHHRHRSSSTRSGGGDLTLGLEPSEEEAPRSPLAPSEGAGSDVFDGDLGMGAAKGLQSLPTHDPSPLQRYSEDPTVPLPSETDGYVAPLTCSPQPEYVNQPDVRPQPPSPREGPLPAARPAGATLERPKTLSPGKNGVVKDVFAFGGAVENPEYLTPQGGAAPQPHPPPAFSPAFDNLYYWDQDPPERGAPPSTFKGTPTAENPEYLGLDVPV

[3] = reduced viability of SK-BR-3 breast cancer cells – cell-based, 24 h, human, pilot screen (AID 572); conditions: SK-BR-3 viability, CellTiter-Glo luminescence, at 10 µM, stronger effect = lower value;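 also: compound exposure lasted between 18 and 24 h rather than exactly 24 h; 100% = carrier-treated control wells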
[4] = HUVEC growth inhibition – cell-based, human, primary screen (AID 575;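 active = viability at or below 30% in both replicate assays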;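 also: 100% = median of untreated cell wells with 0.1% DMSO on each plate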); conditions: HUVEC proliferation, CellTiter-Glo luminescence, 72 h; at 10 µM; stronger effect = lower value
Summary of the method: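 system = HUVEC primary cells | amount = 1250 cells/well | buffer or medium = supplemented EBM, 2% fetal bovine serum | dosing = single-point 10 µM, DMSO 0.1% final | times = 72 h compound incubation | detection = CTG luminescence | read-out = % viability relative to median vehicle-well signal on each plate | control set = vehicle and MePR control wells | format = collagen-coated 384-well format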

[5] = H69AR cell proliferation blockers – human, duplicate replicates, primary screen (AID 580;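 active = viability at or under a set limit in both replicates, limit being median viability minus 3 SD, cut at about 48% in these data, passing the limit was not always enough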;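 also: 100% = mean luminescence of untreated wells and 0% = no signal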); conditions: H69AR lung tumor cells viability, ATP luminescence, 72 h; at 10 µM; stronger effect = lower value
[6] = MRP1 drug-resistance reversers in H69AR cells – cell-based, doxorubicin co-treatment, pilot screen (AID 601;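 active = viability loss from added drug above about 55%, and viability with drug at most 40%, in both replicates, limit read from the data, passing the limit was not always enough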); conditions: CellTiter-Glo, 72 h, at 10 µM; for differential viability (reversal): stronger effect = higher value
[7] = yeast transport mutant growth inhibition pilot in 384-well plates, post-Golgi transport modulator project (AID 636; in the data active = inhibition above about 31%); conditions: absorbance 615 nm, about 18 h, stronger effect = higher value
[8] = growth suppression of yeast trafficking mutant, preliminary HTS, modulators of trafficking downstream of Golgi apparatus project, 1536-format plate, OD 615 nm (AID 637; in the data active = inhibition above about 30%); conditions: yeast transport mutant growth, absorbance 615 nm, 18 h; stronger effect = higher value
[9] = H69AR cells + 2 uM doxorubicin, measured here: viability with 2 uM doxorubicin, stronger effect = lower value
[10] = H69AR cells, compound alone cytotoxicity

Row | Structure (SMILES) | viability [1] | Her2 level [2] | viability [3] | viability [4] | viability [5] | differential viability (reversal) ([6]; H69AR cells + 2 uM doxorubicin) | viability [6, 9] | viability [6, 10] | inhibition [7] | inhibition [8]
1 | COc1ccc(C(=O)NCCn2ccc3ccccc32)c(OC)c1 | 95% | 81% (inactive) | 95% (inactive) | 88.7% (inactive) | 87.7% (inactive) | -0.23% (inactive) | 87.9% | 87.7% | -6.49% (inactive) | 1.11% (inactive)
2 | CCC(C)n1[nH]c(=O)c2c(C)cc(C)nc21 (stereo not given) | 97.5% | 91.5% (inactive) | 97.5% (inactive) | 95.8% (inactive) | 98.8% (inactive) | 9.86% (inactive) | 88.9% | 98.8% | -5.26% (inactive) | -1.64% (inactive)
3 | Cc1cc(C(F)F)n2nc(C(=O)Nc3ccc(S(=O)(=O)N4CCCCCC4)cc3)nc2n1 | 74% | 73.5% (inactive) | 74% (inactive) | 83.4% (inactive) | 83.3% (inactive) | -1.62% (inactive) | 84.9% | 83.3% | -3.87% (inactive) | 22.9% (inactive)
4 | Cc1cc(C(=O)NCCCN2CCN(C3CCCCC3)CC2)n(-c2ccccc2)n1 | 94% | 111% (inactive) | 94% (inactive) | 111% (inactive) | 103% (inactive) | 11.8% (inactive) | 90.8% | 103% | 1.73% (inactive) | -8.33% (inactive)
5 | O=C(CN1CCC(NC(=O)c2ccc(F)cc2)CC1)NCc1ccccc1F | 96.5% | 98.5% (inactive) | 96.5% (inactive) | 91.5% (inactive) | 103% (inactive) | 3.44% (inactive) | 100% | 103% | -5.6% (inactive) | -0.63% (inactive)
6 | Cc1cc(NS(=O)(=O)c2ccc(Nc3nc(-c4sc(N)nc4C)cs3)cc2)no1 | 104% | 116% (inactive) | 104% (inactive) | 75.5% (inactive) | 98% (inactive) | 9.14% (inactive) | 88.8% | 98% | -4.08% (inactive) | -4% (inactive)
7 | COc1ccc(C(=O)Nc2ccc(S(=O)(=O)NC(C)=O)cc2)cc1 | 120% | 100% (inactive) | 120% (inactive) | 96.5% (inactive) | 93.1% (inactive) | -5.71% (inactive) | 98.8% | 93.1% | -4.13% (inactive) | -2.26% (inactive)
8 | COC(=O)C(CCCCNC(=O)OCc1ccccc1)NC(=O)CN (stereo not given) (H-Gly-[ξK](Cbz)-OMe) | 109% | 92.5% (inactive) | 109% (inactive) | 96.6% (inactive) | 100% (inactive) | 4.78% (inactive) | 95.5% | 100% | -2.6% (inactive) | -0.79% (inactive)
9 | Cc1ccc(-c2csc3nnc(SCC(=O)NCc4ccco4)n23)cc1 | 88.5% | 84.5% (inactive) | 88.5% (inactive) | 85.6% (inactive) | 84.2% (inactive) | 0.64% (inactive) | 83.6% | 84.2% | -6.27% (inactive) | -4.19% (inactive)
10 | Cc1cc(C)n(-c2cc(N3CCOCC3)nc(-c3ccccc3)n2)n1 | 85% | 104% (inactive) | 85% (inactive) | 75.7% (inactive) | 73.6% (inactive) | -7.4% (inactive) | 81% | 73.6% | -5.79% (inactive) | 4.17% (inactive)
11 | COc1ccc(-c2nn3c(-c4ccncc4)nnc3s2)cc1OC | 105% | 116% (inactive) | 105% (inactive) | 104% (inactive) | 99.2% (inactive) | -8.5% (inactive) | 108% | 99.2% | -0.39% (inactive) | 0.16% (inactive)
12 | C[N+]1=C2CCCCCN2C(O)(c2ccccc2)C1 (stereo not given) | 97% | 85% (inactive) | 97% (inactive) | 101% (inactive) | 96.3% (inactive) | -1.28% (inactive) | 97.6% | 96.3% | -0.79% (inactive) | 1.29% (inactive)
13 | CCOC(=O)N1CCC(N2C(=O)c3ccccc3C2Nc2ccc3c(C)cc(=O)oc3c2)CC1 (stereo not given) | 76% | 105% (inactive) | 76% (inactive) | 115% (inactive) | 83.4% (inactive) | 13.9% (inactive) | 69.5% | 83.4% | -1.79% (inactive) | -2.67% (inactive)
14 | Cc1ccc(-c2nn(C)c(=O)c3ccccc23)cc1S(=O)(=O)N1CCOCC1 | 77% | 83% (inactive) | 77% (inactive) | 83.8% (inactive) | 92.8% (inactive) | 16% (inactive) | 76.8% | 92.8% | -5.07% (inactive) | -3.06% (inactive)
15 | Cc1ccc(-c2noc(C3CCCN(C(=O)c4ccccc4)C3)n2)o1 (stereo not given) | 86% | 95% (inactive) | 86% (inactive) | 94.8% (inactive) | 95.1% (inactive) | 4.09% (inactive) | 91% | 95.1% | -5.66% (inactive) | 0.33% (inactive)
16 | Cc1ccc(S(=O)(=O)NCCCCC(NC(=O)OC(C)(C)C)C(=O)O)cc1 (stereo not given) (tested in a mixture with another compound) | 91.5% | 92.5% (inactive) | 91.5% (inactive) | 125% (inactive) | 104% (inactive) | 7.71% (inactive) | 96.8% | 104% | -3.68% (inactive) | 8.52% (inactive)
17 | CC(C)(C)NC(=O)COC(=O)c1ccc(O)cc1 | 100% | 104% (inactive) | 100% (inactive) | 103% (inactive) | 98.9% (inactive) | -3.93% (inactive) | 103% | 98.9% | -2.99% (inactive) | -1.27% (inactive)
18 | O=C(c1ccco1)N1CCN(/C(=N/S(=O)(=O)c2cccs2)c2ccccc2Cl)CC1 | 77% | 81% (inactive) | 77% (inactive) | 88.7% (inactive) | 93.1% (inactive) | 0.85% (inactive) | 92.3% | 93.1% | -4.73% (inactive) | -3.77% (inactive)
19 | Cc1ccc(NC(=O)Nc2ccc3c(c2)N(C)C(=O)CS3)nc1 | 108% | 68.5% (inactive) | 108% (inactive) | 45.5% (inactive) | 88.3% (inactive) | -8.16% (inactive) | 96.4% | 88.3% | -3.73% (inactive) | -0.33% (inactive)
20 | CCOC(=O)C1CCCN(Cc2nc(N)nc(Nc3ccc(C)cc3)n2)C1 (stereo not given) | 99.5% | 78% (inactive) | 99.5% (inactive) | 80% (inactive) | 87.4% (inactive) | -1.19% (inactive) | 88.6% | 87.4% | 0% (inactive) | 7.54% (inactive)
21 | Cc1noc(C)c1C(=O)OCC(=O)Nc1ccccc1C(=O)NC(C)c1ccccc1 (stereo not given) | 90.5% | 86% (inactive) | 90.5% (inactive) | 70.5% (inactive) | 87.2% (inactive) | -6.91% (inactive) | 94.1% | 87.2% | -4.93% (inactive) | 6.72% (inactive)
22 | O=C(NC1CCCc2ccccc21)C1CCN(S(=O)(=O)c2cnc[nH]2)CC1 (stereo not given) | 104% | 100% (inactive) | 104% (inactive) | 102% (inactive) | 94.8% (inactive) | -11.3% (inactive) | 106% | 94.8% | -0.79% (inactive) | -3.87% (inactive)
23 | Cc1nc2c(-c3ccccc3)c(C)nn2c(C)c1CCC(=O)O | 97.5% | 100% (inactive) | 97.5% (inactive) | 85.5% (inactive) | 86.2% (inactive) | -0.87% (inactive) | 87% | 86.2% | -4% (inactive) | 5.57% (inactive)
24 | O=C(OC1CCOC1=O)c1ccc(S(=O)(=O)N2CCCCCC2)cc1 (stereo not given) | 95.5% | 113% (inactive) | 95.5% (inactive) | 95.3% (inactive) | 106% (inactive) | 12.5% (inactive) | 93.6% | 106% | 0.26% (inactive) | 1.83% (inactive)
25 | CCOc1ccc(C(=O)N2CCC(C(=O)c3ccc4c(c3)OCCO4)CC2)cc1 | 84.5% | 79.5% (inactive) | 84.5% (inactive) | 77.8% (inactive) | 86.3% (inactive) | 0.19% (inactive) | 86.1% | 86.3% | -4.61% (inactive) | -6.91% (inactive)
26 | O=C(CCn1c(=O)sc2ccccc21)Nc1cccnc1 | 104% | 92% (inactive) | 104% (inactive) | 96.8% (inactive) | 99.6% (inactive) | 8.59% (inactive) | 91% | 99.6% | -3.87% (inactive) | 1.48% (inactive)
27 | CCOC(=O)CC1(CC(=O)OCC)NC(=O)c2c(C)sc(C(=O)OCC)c2N1 | 92% | 93% (inactive) | 92% (inactive) | 71.4% (inactive) | 101% (inactive) | 5.26% (inactive) | 95.3% | 101% | -1.05% (inactive) | 6.39% (inactive)
28 | CCOC(=O)c1sc(C)c2c(=O)n(CC)nnc12 | 94% | 111% (inactive) | 94% (inactive) | 98.3% (inactive) | 103% (inactive) | 1.48% (inactive) | 102% | 103% | -4% (inactive) | -9.52% (inactive)
